In ChEMBL document CHEMBL1155040, “Potency and selectivity of trifluoroacetylimino and pyrazinoylimino nicotinic insecticides and their fit at a unique binding site niche” (J Med Chem, 2008):
Values after ≈ are worked out from the molar mass of the structure shown.

Assays:
Musca domestica [1] = assay: Insecticidal activity against houseflies; type: functional
Procedure, shortened: (§1)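 Adult female houseflies were dosed by intrathoracic injection or topical application, either without or with topical pretreatment with the P450 inhibitor synergist O-propyl O-(2-propynyl)phenylphosphonate (100 µg/g) before the test chemical. Where no LD50 was obtained, percent mortality at the indicated dose is given.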

[2] = (§2) Displacement of [3H]IMI from nAChR in Drosophila brain
Procedure, shortened: (§3)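 IC50 (nM, ± SD) for displacing [³H]IMI binding to native nAChR from Drosophila brain.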

Musca domestica [3] = assay: Insecticidal activity against intrathoracically dosed houseflies at >10 um/g; type: functional; procedure, shortened: as §1
Mus musculus [4] = assay: Toxicity in Swiss Webster mouse at >36 mg/kg, ip; type: organism-based; conditions: in vivo
Procedure, shortened: (§4)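 Male albino Swiss-Webster mice (25-30 g) were dosed intraperitoneally. Results are LD50 in mg/kg, or percent lethality at the indicated dose, which was the maximum allowed by solubility in the vehicle.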

[5] = Displacement of [3H]IMI from peach-potato aphid alpha2/rat beta2 nAChR hybrid recombinant receptor
Culex quinquefasciatus [6] = assay: Mosquito Larvicidal activity against premethrin-resistant fourth instar Culex quinquefasciatus Marin after 24 hrs; type: functional
Procedure, shortened: (§5)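 Larvicidal test on fourth-instar Culex quinquefasciatus, using the susceptible CQ1 colony and the permethrin-resistant Marin colony, with 24 h exposure.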

[7] = Toxicity in ip dosed Swiss Webster mouse; type: organism-based; conditions: in vivo; procedure, shortened: as §4
[8] = biological target: Neuronal acetylcholine receptor subunit alpha-4 (Gallus gallus, UniProt P09482+P09484); assay: Displacement of [3H]nicotine from chick alpha4beta2 nAChR
Neuronal acetylcholine receptor subunit alpha-4, sequence (P09482 whole entry, one chain of several): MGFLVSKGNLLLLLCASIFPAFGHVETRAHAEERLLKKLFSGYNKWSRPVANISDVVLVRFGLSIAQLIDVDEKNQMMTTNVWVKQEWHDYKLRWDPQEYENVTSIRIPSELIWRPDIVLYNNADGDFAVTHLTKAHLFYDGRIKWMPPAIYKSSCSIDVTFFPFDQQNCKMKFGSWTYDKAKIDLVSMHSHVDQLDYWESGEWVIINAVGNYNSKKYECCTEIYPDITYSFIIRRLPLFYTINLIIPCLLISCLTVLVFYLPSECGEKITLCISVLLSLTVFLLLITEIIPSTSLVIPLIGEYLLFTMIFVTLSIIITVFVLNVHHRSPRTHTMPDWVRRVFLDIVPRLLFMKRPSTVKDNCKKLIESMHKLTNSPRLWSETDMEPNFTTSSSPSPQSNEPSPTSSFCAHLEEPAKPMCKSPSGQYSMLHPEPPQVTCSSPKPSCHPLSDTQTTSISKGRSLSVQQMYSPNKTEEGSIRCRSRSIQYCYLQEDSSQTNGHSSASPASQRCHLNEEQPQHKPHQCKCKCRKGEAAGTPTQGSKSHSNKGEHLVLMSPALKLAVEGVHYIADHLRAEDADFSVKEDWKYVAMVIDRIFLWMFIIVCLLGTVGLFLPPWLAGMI
Procedure, shortened: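 Radioligand displacement used [³H]nicotine with chick α4β2 nAChR. Values are IC50 ± SD in nM.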

Culex quinquefasciatus [9] = assay: Mosquito Larvicidal activity against premethrin-susceptible fourth instar Culex quinquefasciatus CQ1 after 24 hrs; type: functional; conditions: CQ1, 24 h; procedure, shortened: as §5
[10] = Lipophilicity, log P of the compound; type: physicochemical; conditions: octanol/water
Mus musculus [11] = assay: Toxicity in Swiss Webster mouse at >24 mg/kg, ip; type: organism-based; conditions: in vivo; procedure, shortened: as §4
Drosophila = assay: as §2; conditions: concentration not given here; procedure, shortened: as §3

With `CNC(=O)Oc1ccccc1OC(C)C` [PROPOXUR] the LD50 (Musca domestica [1]) was 23 mg/kg.

With `O=C(/N=c1\sccn1Cc1ccc(Cl)nc1)c1ccccn1` the LD50 (Musca domestica [1]) was > 10 mg/kg, the IC50 [2] was 0.013 µM and the Activity (Musca domestica [3]) was 0%.

`O=C(/N=c1\sccn1Cc1ccc(Cl)nc1)C(F)(F)F` showed an LD50 (Musca domestica [1]) of 0.75 mg/kg, an Activity (Mus musculus [4]) of 0% and an IC50 [2] of 0.0031 µM. The IC50 [5] was 0.28 µM, the LC50 (Culex quinquefasciatus [6]) was 0.024 mg/L (≈ 0.0746 µM) and the LD50 [7] was > 36 mg/kg. It also gave an IC50 [8] of 0.5 µM and an LC50 (Culex quinquefasciatus [9]) of 0.012 mg/L (≈ 0.0373 µM).

`CCOP(=S)(OCC)Oc1ccc([N+](=O)[O-])cc1` [PARATHION] showed an LD50 (Musca domestica [1]) of 1.3 mg/kg.

With `O=C(/N=c1\sccn1Cc1ccc(Cl)nc1)c1cccnc1` the LD50 (Musca domestica [1]) was > 10 mg/kg, the IC50 [2] was 0.0048 µM and the Activity (Musca domestica [3]) was 0%.

With `O=C(/N=c1\sccn1Cc1ccc(Cl)nc1)c1ccccc1` the LD50 (Musca domestica [1]) was > 10 mg/kg, the IC50 [2] was 0.121 µM and the Activity (Musca domestica [3]) was 0%.

With `N#C/N=C1\SCCN1Cc1ccc(Cl)nc1` [THIACLOPRID] the LD50 (Musca domestica [1]) was > 10 mg/kg, the IC50 [2] was 0.0027 µM and the IC50 [5] was 0.011 µM. The logP [10] was 1.26, the Activity (Musca domestica [3]) was 19% and the LD50 [7] was 28 mg/kg. It also gave an IC50 [8] of 0.86 µM.

In the case of `O=C(/N=c1\sccn1Cc1ccc(Cl)nc1)c1ccncc1`, the LD50 (Musca domestica [1]) is reported as > 10 mg/kg, the IC50 [2] is reported as 0.01 µM and the Activity (Musca domestica [3]) is reported as 0%.

For `ClC1=C(Cl)[C@]2(Cl)[C@@H]3[C@@H]4C[C@@H]([C@H]5O[C@@H]45)[C@@H]3[C@@]1(Cl)C2(Cl)Cl` [DIELDRIN], the LD50 (Musca domestica [1]) was 0.75 mg/kg.

`CCOP(=S)(OCC)Oc1nc(Cl)c(Cl)cc1Cl` [CHLORPYRIFOS] showed an LD50 (Musca domestica [1]) of 2.1 mg/kg.

With `O=C(/N=c1\[nH]ccn1Cc1ccc(Cl)nc1)C(F)(F)F` the LD50 (Musca domestica [1]) was > 10 mg/kg and the IC50 [2] was 0.0077 µM.

Compound `Clc1ccc(C(c2ccc(Cl)cc2)C(Cl)(Cl)Cl)cc1` [CHLOROPHENOTHANE] has an LD50 (Musca domestica [1]) of 14 mg/kg.

For `O=C(/N=c1\sccn1Cc1ccc(Cl)nc1)c1cnccn1`, the LD50 (Musca domestica [1]) was > 10 mg/kg, the IC50 [2] was 0.0015 µM and the IC50 [5] was 0.72 µM. For the same compound, the Activity (Musca domestica [3]) was 0%, the LD50 [7] was > 24 mg/kg and the IC50 [8] was 0.9 µM. It also gave an Activity (Mus musculus [11]) of 0%.

For `CC1(C)C(C=C(Cl)Cl)C1C(=O)OCc1cccc(Oc2ccccc2)c1` (stereo unspecified) [PERMETHRIN], the LC50 (Culex quinquefasciatus [6]) was 0.16 mg/L (≈ 0.409 µM) and the LC50 (Culex quinquefasciatus [9]) was 0.005 mg/L (≈ 0.0128 µM).

In the case of `O=[N+]([O-])/N=C1\NCCN1Cc1ccc(Cl)nc1` [IMIDACLOPRID], the LD50 (Musca domestica [1]) is reported as > 10 mg/kg, the IC50 [2] is reported as 0.0043 µM and the IC50 [5] is reported as 0.0036 µM. For the same compound, the Activity (Musca domestica [3]) was 0%, the LD50 [7] was 45 mg/kg and the IC50 [8] was 2.6 µM.

With `O=C(/N=c1\sccn1Cc1ccc(Cl)nc1)c1ccc(Cl)cc1` the LD50 (Musca domestica [1]) was > 10 mg/kg, the inhibition (Drosophila) was 10% and the IC50 [2] was > 30 µM. The Activity (Musca domestica [3]) was 0%.

In the case of `O=C(/N=c1\sccn1Cc1ccc(Cl)nc1)c1ccc(Cl)nc1`, the LD50 (Musca domestica [1]) is reported as > 10 mg/kg, the IC50 [2] is reported as 0.041 µM and the Activity (Musca domestica [3]) is reported as 0%.
